Published values pooled from the literature.
Compare with care: the assays were run in different laboratories.
Target: Inhibitor of nuclear factor kappa-B kinase subunit epsilon (IKBKE, Homo sapiens, UniProt Q14164)
Read-out: enzyme activity
One construct used (Q14164 1-716): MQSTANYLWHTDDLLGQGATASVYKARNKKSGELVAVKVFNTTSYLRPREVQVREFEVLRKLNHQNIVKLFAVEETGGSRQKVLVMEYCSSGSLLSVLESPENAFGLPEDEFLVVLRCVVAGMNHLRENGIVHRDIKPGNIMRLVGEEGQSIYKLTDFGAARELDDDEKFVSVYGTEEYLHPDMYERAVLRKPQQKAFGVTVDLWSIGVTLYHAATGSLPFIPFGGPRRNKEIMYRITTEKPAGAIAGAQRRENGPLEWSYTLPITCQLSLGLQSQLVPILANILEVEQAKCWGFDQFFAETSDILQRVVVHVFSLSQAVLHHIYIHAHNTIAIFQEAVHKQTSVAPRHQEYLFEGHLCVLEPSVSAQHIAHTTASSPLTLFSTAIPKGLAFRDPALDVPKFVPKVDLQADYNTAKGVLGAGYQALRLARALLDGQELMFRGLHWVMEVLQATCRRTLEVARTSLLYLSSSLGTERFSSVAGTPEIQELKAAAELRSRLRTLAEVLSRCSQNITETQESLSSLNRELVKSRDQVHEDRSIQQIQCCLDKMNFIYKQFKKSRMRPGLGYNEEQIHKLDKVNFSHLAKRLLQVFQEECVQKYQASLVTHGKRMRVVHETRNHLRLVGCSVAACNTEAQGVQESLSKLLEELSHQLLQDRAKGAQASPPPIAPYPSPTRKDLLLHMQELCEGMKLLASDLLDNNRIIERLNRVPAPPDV

SMILES	assay	setting	remaining activity [%]
Cc1cnc(NC2CCOCC2)nc1-n1cnc(C(=O)NC(CN)c2cc(F)cc(Cl)c2)c1 (stereo not drawn)	inhibitor, radiometric	1 µM	64
O=C(NCCCNc1nc(Nc2cccc(NC(=O)N3CCCC3)c2)ncc1C1CC1)C1CCC1	inhibitor, radiometric	1 µM	3
FC(F)c1nc2ccccc2n1-c1nc(N2CCOCC2)nc(N2CCOCC2)n1	inhibitor	10 µM	84
Brc1cnc(Nc2cccc(CN3CCOCC3)c2)nc1NCCc1c[nH]cn1	inhibitor, radiometric	1 µM	36
CC(C)(C)c1nc(-c2cccc(NS(=O)(=O)c3c(F)cccc3F)c2F)c(-c2ccnc(N)n2)s1	inhibitor, radiometric	1 µM	97
Clc1ccc(Nc2nnc(Cc3ccncc3)c3ccccc23)cc1		0.5 µM	95.7
O=C(Nc1cnn(-c2csc(C(=O)NC3COC3)c2)c1)Nc1c(F)cccc1Cl	inhibitor	5 µM	96.8
c1cc(CN2CCOCC2)cc(Nc2ncc(C3CC3)c(NCCc3c[nH]cn3)n2)c1	inhibitor, radiometric	1 µM	55
O=c1c2ccccc2[nH]c(=S)n1CCN1CCC(=C(c2ccc(F)cc2)c2ccc(F)cc2)CC1	inhibitor	0.5 µM	101
CC(C)(O)[C@H]1CC[C@H](Nc2ccc3ncc(-c4cccc(C(F)(F)F)c4)n3n2)CC1	inhibitor	1 µM	90.2
COc1cc(Cl)c(C(=O)N[C@@H](CN[C@H]2CC[C@@H](N)CC2)Cc2ccc(C#N)cc2)cc1-c1ccc(CN[C@H](C)c2ccc(C)cc2)o1	inhibitor	1 µM	89
NS(=O)(=O)c1ccc(CNc2nc(Nc3cccc(NC(=O)N4CCCC4)c3)ncc2Br)cc1	inhibitor, radiometric	1 µM	35
COc1cc(Nc2cnc(C#N)c(O[C@H](C)CN(C)C)n2)ncc1-c1cnn(C)c1	inhibitor, radiometric	1 µM	78
O=C1Nc2ccc(Cl)cc2C1=Cc1cc(Cl)c(O)c(Cl)c1		0.5 µM	94.7
NS(=O)(=O)c1ccc(CNc2nc(Nc3cccc(CN4CCOCC4)c3)ncc2Br)cc1	inhibitor, radiometric	1 µM	32
